The subject of assay [1] is Rattus norvegicus. The assay is described as follows: Antiallergic property in passive cutaneous anaphylaxis (PCA) test in rats upon oral administration. Format: functional. The procedure, abridged:
(§1)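 Male Sprague-Dawley rats (200 g) were sensitized id on the shaved back with 0.05 mL of a 1:100 dilution of rat anti-ovalbumin IgE serum. After 48 h they were challenged iv with 1.0 mL of 0.8% ovalbumin containing 5 mg Evans blue, and killed 40 min later. Wheal area (mm²) was taken as the longest diameter times its perpendicular. ED50 is the dose halving wheal size versus control, from regression over at least four log-spaced doses with five rats per dose.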

For assay [2], the system named is Rattus norvegicus. Nature of the assay: Antiallergic property in passive cutaneous anaphylaxis (PCA) test in rats upon intraperitoneal administration. Format: functional. Particulars: for ED50: ip. The method in brief: as §1
In assay [3] the test system is Rattus norvegicus. Nature of the assay: Antiallergic property in passive cutaneous anaphylaxis (PCA) test in rats upon intraperitoneal administration; NA=Not active at 100 mg/kg. Format: functional, organism-based. On the set-up: dose 100 mg/kg. The method in brief: as §1
Assay [4] concerns Rattus norvegicus. The assay is described as follows: Antiallergic property in passive cutaneous anaphylaxis (PCA) test in rats upon oral administration; NA=Not active at 100 mg/kg. Format: functional, organism-based. On the set-up: dose 100 mg/kg. The procedure, abridged:
as §1

In assay [5] the test system is Rattus norvegicus. Nature of the assay: Percent inhibition using passive cutaneous anaphylaxis (PCA assay) in rat at 1 mg/kg upon oral administration. Format: functional. The method in brief: (§2)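 Rats (male Sprague-Dawley, 200 g) were passively sensitized id with 0.05 mL of 1:100 IgE antiserum raised against ovalbumin. After a 48-h latency they were challenged iv with 0.8% ovalbumin (1.0 mL) plus 5 mg Evans blue. Skin was reflected 40 min later and stained wheals measured as longest diameter × perpendicular (mm²). Results are percent inhibition of wheal size versus control.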

In assay [6] the test system is Rattus norvegicus. The assay is described as follows: Percent inhibition of wheal size in passive cutaneous anaphylaxis (PCA) test at 50 mg/kg upon intraperitoneal administration. It is filed as functional. The note with it: ip. The method in brief: as §2
The subject of assay [7] is Rattus norvegicus. Nature of the assay: Percent inhibition of wheal size in passive cutaneous anaphylaxis (PCA) test at 50 mg/kg upon oral administration. It is filed as functional. The procedure, abridged: as §2
Assay [8] deals with Rattus norvegicus. Nature of the assay: Percent inhibition of wheal size in passive cutaneous anaphylaxis (PCA) test at 50 mg/kg (administered orally). Format: functional. Particulars: po. The procedure, abridged: as §2

Activity calls are given as the source filed them. The rule behind the calls is not given here.

Turning to `CCOC(=O)C(=O)Nc1cccc(N2CCOCC2)c1C#N`, the results for the median effective dose (ED50) in assay [1] and in assay [2] were 6.3 mg/kg and 1.2 mg/kg, respectively.

Consider `CCOC(=O)C(=O)Nc1ccc(C(F)(F)F)c(N2CCOCC2)c1C#N`, for which the ED50 in assay [1] was greater than 100 mg/kg; in assay [2], 0.1 mg/kg.

Consider `CCOC(=O)C(=O)Nc1cccc(S(C)(=O)=O)c1C#N`, for which, in assay [3], the ED50 entry is “inactive”.

In the case of `CCOC(=O)C(=O)Nc1cccc(N2CCCCC2)c1C#N`, the ED50 result in assay [4] is “inactive”. This molecule registered an ED50 in assay [2] of 2.2 mg/kg.

Consider `CCCNc1cccc(NC(=O)C(=O)OCC)c1C#N`, for which the ED50 in assay [1] is 0.7 mg/kg; in assay [2] it was 0.5 mg/kg.

In the case of `CCCNc1cccc(NC(=O)C(=O)[O-])c1C#N.[Na+]`, in assay [5], the % inhibition at 1 mg/kg came to 83.1%.

For `Cc1cccc(NC(=O)C(=O)O)c1C#N`, the inhibition in vivo at 1 mg/kg in assay [5] worked out at 32.3%.

On to `CC(C)Oc1cccc(NC(=O)C(=O)O)c1C#N`, for which, in assay [5], the inhibition in vivo at 1 mg/kg was 75.1%.

Consider `CCOC(=O)C(=O)Nc1cccc(Br)c1C#N`, for which the ED50 entry in assay [3] was “inactive”.

Regarding `CCOC(=O)C(=O)Nc1cccc(C(=O)OC)c1C#N`, the ED50 in assay [1] was 0.8 mg/kg; in assay [2], 1.2 mg/kg.

In the case of `COC(=O)c1cccc(NC(=O)C(=O)O)c1C#N`, the inhibition in vivo at 1 mg/kg in assay [5] is 24.5%.

As for `CCN(C)c1cccc(NC(=O)C(=O)O)c1C#N`, testing at 1 mg/kg in assay [5] gave an inhibition in vivo of 56.3%.

`CCOC(=O)C(=O)Nc1ccc(N(C)C)cc1C#N`: the ED50 in assay [1] turned out to be 2.4 mg/kg; in assay [2], 1 mg/kg.

Consider `CCOC(=O)C(=O)Nc1cccc(OC)c1C#N`, for which the ED50 stood at 55.5 mg/kg in assay [1] and 5.3 mg/kg in assay [2].

`CN(C)c1cccc(NC(=O)C(=O)O)c1C#N` returned an inhibition in vivo at 1 mg/kg in assay [5] of 54.7%.

Take `CCOC(=O)C(=O)Nc1cccc(N)c1C#N`: the ED50 is 0.07 mg/kg in assay [1] and 0.05 mg/kg in assay [2].

Turning to `N#Cc1c(N)cccc1NC(=O)C(=O)O`, the inhibition in vivo at 1 mg/kg in assay [5] worked out at 21.2%.

`CCN(CC)c1cccc(NC(=O)C(=O)O)c1C#N`: in assay [5], at 1 mg/kg the inhibition in vivo was 99.2%.

As for `CCOC(=O)C(=O)Nc1cccc(N(C)CC)c1C#N`, the ED50 in assay [1] was 0.5 mg/kg; in assay [2] it was 0.3 mg/kg.

In assay [6], `CCOC(=O)C(=O)Nc1ccc([N+](=O)[O-])cc1C#N` returned an inhibition in vivo at 50 mg/kg of 33%.

Take `CCOC(=O)C(=O)Nc1cccc([N+](=O)[O-])c1C#N`: the figures for the 50% effective dose (ED50) in assay [1] and in assay [2] were 82 mg/kg and 0.4 mg/kg, respectively.

On to `CNc1cccc(NC(=O)C(=O)[O-])c1C#N.[Na+]`, for which, in assay [1], it took a dose of 0.07 mg/kg to reach the 50% effect level (ED50). This molecule registered an inhibition in vivo at 1 mg/kg in assay [5] of 96%.

Consider `CCOC(=O)C(=O)Nc1cccc(NC)c1C#N`, for which the 50% effective dose (ED50) in assay [1] turned out to be 0.1 mg/kg; in assay [2], 0.2 mg/kg.

As to `CCOC(=O)C(=O)Nc1ccc(N)cc1C#N`, the 50% effective dose (ED50) turned out to be 8.8 mg/kg in assay [1] and 1 mg/kg in assay [2].

On to `CCOC(=O)C(=O)Nc1cccc(N(CC)CC)c1C#N`, for which the ED50 came out at 0.9 mg/kg in assay [1] and 0.7 mg/kg in assay [2].

As to `CCCCCOc1cccc(NC(=O)C(=O)OCC)c1C#N`, the Inhibition in assay [2] was 25%.

On to `CCOC(=O)C(=O)Nc1cc(N(C)C)ccc1C#N`, for which the ED50 in assay [1] is greater than 100 mg/kg; in assay [2], 1.9 mg/kg.

`CCCCNc1cccc(NC(=O)C(=O)OCC)c1C#N`: the ED50 in assay [1] and in assay [2] was 0.3 mg/kg each time.

In the case of `CCOC(=O)C(=O)Nc1cccc(N(C)C(C)C)c1C#N`, the ED50 in assay [1] was determined as 1.2 mg/kg; in assay [2], 0.3 mg/kg.

Consider `CCNc1cccc(NC(=O)C(=O)O)c1C#N`, for which at 1 mg/kg the inhibition in vivo in assay [5] was 58.9%.

For the molecule `CCOC(=O)C(=O)Nc1cccc(C)c1C#N`, the 50% effective dose (ED50) in assay [1] came out at 4.6 mg/kg; in assay [2], 5.3 mg/kg.

Take `CCOC(=O)C(=O)Nc1c(C#N)cccc1N(C)C`: the ED50 result in assay [3] is “inactive”.

Turning to `CCOC(=O)C(=O)Nc1cccc(C(C)C)c1C#N`, testing at 50 mg/kg in assay [7] gave an inhibition in vivo of 18%. In addition, the ED50 entry in assay [3] is “inactive”.

Regarding `CCOC(=O)C(=O)Nc1cccc(N2CCCC2)c1C#N`, the inhibition in vivo at 50 mg/kg in assay [7] and in assay [6] was 83% throughout.

Turning to `CCOC(=O)C(=O)Nc1cccc(N(C)C)c1C#N`, the median effective dose (ED50) in assay [1] is 4.2 mg/kg; in assay [2], 0.2 mg/kg.

In assay [5], `CCCCNc1cccc(NC(=O)C(=O)[O-])c1C#N.[Na+]` had a % inhibition at 1 mg/kg of 93.5%.

In the case of `O=C([O-])c1cc(=O)c2c(OCC(O)COc3cccc4oc(C(=O)[O-])cc(=O)c34)cccc2o1.[Na+].[Na+]` [CROMOLYN SODIUM], the ED50 entry in assay [4] is “inactive”. The molecule also displayed an ED50 in assay [2] of 8 mg/kg.

For the molecule `CCOC(=O)C(=O)Nc1cccc(NC(C)=O)c1C#N`, the inhibition in vivo at 50 mg/kg in assay [6] and in assay [8] was 91% in each case.

On to `CCOC(=O)C(=O)Nc1cccc(OC(C)C)c1C#N`, for which the ED50 in assay [1] is 1 mg/kg; in assay [2] it was 2 mg/kg.

On to `CCOC(=O)C(=O)Nc1cccc(F)c1C#N`, for which the values for the median effective dose (ED50) in assay [1] and in assay [2] were 59 mg/kg and 1.2 mg/kg, respectively.

On to `CCNc1cccc(NC(=O)C(=O)OCC)c1C#N`, for which the median effective dose (ED50) in assay [1] and in assay [2] was 0.03 mg/kg throughout.

Consider `CCOC(=O)C(=O)Nc1cccc(Cl)c1C#N`, for which testing at 50 mg/kg in assay [6] gave an inhibition in vivo of 56%.

With `N#Cc1c(NC(=O)C(=O)O)cccc1N1CCOCC1`, the inhibition in vivo at 1 mg/kg in assay [5] amounted to 14.1%.

As for `CCOC(=O)C(=O)Nc1ccccc1C#N`, the median effective dose (ED50) came to 2.9 mg/kg in assay [1] and 0.4 mg/kg in assay [2].

On to `CCOC(=O)C(=O)Nc1cccc(N2CCN(C)CC2)c1C#N.Cl`, for which the ED50 in assay [1] stood at 10.3 mg/kg; in assay [2], 0.04 mg/kg.

In general, ED50 refers to the dose at which the effect has come halfway, by size or by number of responders. The % inhibition is the drop in the measured response relative to a control, in per cent. Lower therefore signals a weak effect. Usually inhibition in vivo stands for the relative decrease from the control value, in per cent. One may read the Inhibition as how much of the control response was suppressed. A higher Inhibition goes with a strong effect.
